In article PMC5856478 (Biochemistry, 2018):
“Also recorded” adds a separate entry of the source. No end group written: not given here.

Tests used:
[1] = test system: Ask1; experiment: Ask1 phosphorylation, Western blotting; format: cell-based; conditions: MDA-MB-231 cells, 6 h
How it was run: (§1)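 MDA-MB-231 cells in 6 cm dishes were exposed to the test peptide, a TAT-only peptide, a scrambled-order (reverse) TAT peptide or a reference Trx1 inhibitor at 37 °C for 6 h. Cells were then lysed in TBST with 0.1% Triton X-100, 50 mM NaF and EDTA-free protease inhibitors. Equal protein was run on SDS-PAGE and blotted to PVDF. Primary antibodies (p-Ask1 Thr845, p-JNK Thr183/Tyr185, p-p38 Thr180/Tyr182, p-AMPK Thr172, GRP78, plus total proteins) were applied overnight at 4 °C, followed by HRP secondary and chemiluminescence. Data come from two or three independent experiments.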

[2] = test system: p53; experiment: p53 stabilization, Western blotting; format: cell-based; conditions: 100 μM, 6 h
[3] = test system: p38; experiment: p38 phosphorylation, Western blotting; format: cell-based; conditions: MDA-MB-231 cells, 100 μM, 6 h
How it was run: as §1

[4] = test system: MDA-MB-231 cells; experiment: Cell viability, Trypan blue assay; format: cell-based; conditions: 48 h, 37 °C, n= 2 independent experiments
How it was run: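 Viability was scored by Trypan blue exclusion. MDA-MB-231 cells in 6-well plates were treated with the TAT-fused test peptide, a reverse-sequence TAT control or a reference Trx1 inhibitor for 48 h at 37 °C. Cells were washed with PBS, trypsinised and resuspended in medium. They were mixed with 0.4% trypan blue and counted on an automated cell counter. Results are mean ± SD of 2 independent experiments.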

[5] = test system: Trx1-Ask1 interaction; experiment: Co-immunoprecipitation of Ask1 and Trx1 in cells; format: cell-based; conditions: MDA-MB-231 cells, 6 h; co-IP
[6] = test system: GRP78; experiment: GRP78 induction; format: cell-based; conditions: MDA-MB-231 cells, 100 μM, 6 h
How it was run: as §1

[7] = ref [45], [46]; cited from earlier work
[8] = test system: AMPK; experiment: AMPK phosphorylation, Western blotting; format: cell-based; conditions: MDA-MB-231 cells, 100 μM, 6 h
How it was run: as §1

[9] = test system: JNK; experiment: JNK phosphorylation, Western blotting; format: cell-based; conditions: MDA-MB-231 cells, 100 μM, 6 h
How it was run: as §1

[10] = test system: Trx1; conditions: ref [44]; cited from earlier work
[11] = test system: human Grx1; conditions: ref [53]; cited from earlier work
[12] = biological target: T1, Trx1 (Homo sapiens, UniProt P10599); experiment: Phage display selection; format: binding; conditions: trial 3; bait Trx1; elution with 1GP3; three rounds of bio-panning; DTT 1 mM
T1 sequence (P10599 1-105): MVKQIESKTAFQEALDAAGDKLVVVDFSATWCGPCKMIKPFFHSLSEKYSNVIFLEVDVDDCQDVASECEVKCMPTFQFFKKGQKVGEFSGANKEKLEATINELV

[13] = biological target: T2, Grx1 (Homo sapiens, UniProt P35754); experiment: Grx1 de-glutathionylation enzyme assay; format: biochemical
T2 sequence (P35754 1-106): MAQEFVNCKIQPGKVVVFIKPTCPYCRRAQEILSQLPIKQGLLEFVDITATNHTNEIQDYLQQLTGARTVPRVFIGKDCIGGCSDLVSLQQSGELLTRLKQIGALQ
How it was run: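 Coupled assay: Grx1 (40 ng) reduces Cys-SSG (100 μM), and glutathione reductase recycles the resulting GSSG while oxidising NADPH. Buffer was 0.1 M phosphate pH 7.4 with 1 mM EDTA, BSA, 0.2 mM NADPH, yeast GR (4 units) and 0.25 mM GSH. Grx1 was incubated with peptide at 10–200 μM. NADPH loss was followed at 340 nm. Initial rates were converted to percent inhibition, and values are mean ± SD, n=3 independent experiments.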

[14] = not told
[15] = biological target: T2, Grx1; experiment: Phage display selection; format: binding; conditions: trial 2; bait Grx1; elution with 1GP3; three rounds of bio-panning; DTT 1 mM
[16] = biological target: T3, glutaredoxin 1 (Grx1), human, His-tagged, purified (human, UniProt P35754 1-106); experiment: SPR
T3 sequence (looked up): T2 sequence (P35754 1-106)

[17] = biological target: T3, glutaredoxin 1 (Grx1), human, …; experiment: pull-down
[18] = biological target: T4, thioredoxin 1 (Trx1), human, His-tagged, purified (human, UniProt P10599 1-105); experiment: pull-down
T4 sequence (looked up): T1 sequence (P10599 1-105)

[19] = biological target: T3, glutaredoxin 1 (Grx1), human, …; experiment: BLI
[20] = biological target: T4, thioredoxin 1 (Trx1), human, …; experiment: BLI

Q: With `CCC(C)SSc1ncc[nH]1` (centres unmarked) [PX-12, sec-butyl 2-imidazoylyl disulfide] as the molecule, how does the Ask1 phosphorylation [1] read?
A: activated Ask1 by phosphorylation

Q: What about the p53 stabilization ([2]; MCF7 cells (wild-type p53, high Trx1)) of the same molecule?
A: induced p53 stabilization

Q: What about the p53 stabilization ([2]; MDA-MB-231 cells (mutant p53 R280K)) of the same molecule?
A: strong stabilization of mutant p53

Q: What about the p38 phosphorylation [3] of the same molecule?
A: without p38 phosphorylation

Q: And the Cell viability [4]?
A: significantly decreased viability; also recorded: potent cytotoxicity

Q: And the “Disruption of Trx1-Ask1 interaction in cells” value [5]?
A: disrupted the Trx1-Ask1 interaction

Q: What about the GRP78 induction [6] of the same molecule?
A: induced expression of GRP78

Q: What about the “Anti-tumor activity in clinical evaluation” value [7] of the same molecule?
A: low anti-tumor activity

Q: And the AMPK phosphorylation [8]?
A: phosphorylation of AMPK

Q: And the JNK phosphorylation [9]?
A: induced JNK phosphorylation

Q: And the “Cys residues of Trx1 oxidized or modified” value [10]?
A: catalytic C32 and redox-sensitive C73

Q: Which “Binding affinity with human Grx1” value [11] does the source give for `N[C@@H](CCC(=O)N[C@@H](CS)C(=O)NCC(=O)O)C(=O)O` [reduced glutathione] here?
A: does not have significant binding affinity

Q: For AMYSRGT [2TP1], which “# of colony” value [12] is on record?
A: 2

Q: Which IC50 [13] does the source give for ANHTMQV [1GP3] here?
A: 46 µM

Q: For ETRWPNT [2GTP1], which Cell permeability [14] is on record?
A: poor cell permeability

Q: What about the IC50 [13] of the same molecule?
A: 11 µM

Q: For GRYAIPL [2GP2], which “# of colony” value [15] is on record?
A: 2

Q: Which “# of colony” value [12] does the source give for RFADPRL [2TP2] here?
A: 1

Q: Which “Inhibition of Grx1 de-glutathionylation” value ([13]; Cys-SSG 100 μM substrate, 0.1 M phosphate pH 7.4, peptide 10–200 μM) does the source give for SHYNYKV [1GP2] here?
A: did not have any inhibitory activity

Q: Which “# of colony” value [12] does the source give for SLKTTMP [2TP3] here?
A: 1

Q: With SVGSFSM [2GP1] as the molecule, how does the “# of colony” value [15] read?
A: 1

Q: Which Kd [16] does the source give for ANHTMQV (not fully specified (N-terminus); also: biotin, position not given here) [biotin-1GP3] here?
A: 38 ± 2 µM

Q: Does SHYNYKV (not fully specified (N-terminus); also: biotin, position not given here) [biotin-1GP2] bind [17]?
A: binds

Q: Does ETRWPNT [non-biotinylated 2GTP1] bind [18]?
A: binds

Q: With ETRWPNT (not fully specified (N-terminus); also: biotinylated, position not given here) [biotinylated 2GTP1 peptide (biotin-2GTP1)] as the molecule, how does the Kd [19] read?
A: 1.2 µM

Q: What about the Kd [20] of the same molecule?
A: 2.5 µM
